Screening data as filed in PubChem.
An excerpt weighted towards active compounds, which were near 1.9% of everything screened.
EBNA-1 inhibitor = EBNA-1 DNA-binding inhibitors, primary screen, biochemical, fluorescence polarization; actives 0.34% (n = 300,000); inhibition, % at 14.8 µM; AID 1950, 2009; in the data active means inhibition above about 28%
PP1 counter = PP1-alpha phosphatase inhibitors, primary screen, counter-screen for PP5 inhibitor project, biochemical, fluorescence, OMFP substrate, single point. Serine/threonine-protein phosphatase PP1-alpha catalytic subunit (Homo sapiens), P62136. purified PP1alpha. inhibition, % at 6.7 µM. actives 0.9% (n = 320,000);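 active means inhibition above the mean inhibition of all tested compounds plus 3 SD, computed separately for each screening campaign, cut at about 15% in these data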
Target sequence (P62136 whole entry, looked up): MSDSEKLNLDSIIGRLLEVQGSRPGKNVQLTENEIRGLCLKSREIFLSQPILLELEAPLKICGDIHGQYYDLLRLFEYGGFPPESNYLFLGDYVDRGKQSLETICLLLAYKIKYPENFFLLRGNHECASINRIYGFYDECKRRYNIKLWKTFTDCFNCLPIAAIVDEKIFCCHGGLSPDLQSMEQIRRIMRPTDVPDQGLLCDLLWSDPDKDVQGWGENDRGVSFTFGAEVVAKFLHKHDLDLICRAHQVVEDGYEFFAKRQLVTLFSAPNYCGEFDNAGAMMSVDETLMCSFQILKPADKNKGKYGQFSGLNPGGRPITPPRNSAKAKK
HCV NS3 hel inh = inhibitors of HCV NS3 helicase, primary screen, biochemical, Cy5 molecular beacon fluorescence | actives 0.56% (n = 290,000) | NS3 helicase DNA unwinding | Hepatitis C virus NS3 helicase | inhibition, % at 10.9 µM;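 active means inhibition above the mean of all tested compounds plus 3 SD, set per campaign, cut at about 35% in these data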;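 further: 0% = DMSO wells and 100% = thioflavine S control wells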
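System: NS3 helicase fragment of HCV / Schedule: 1 h at 25 °C / Control set: DMSO alone as 0% and 110 µM thioflavine S as 100% / Reagent: Cy5/quencher beacon DNA duplex and ATP to start / Technique: Cy5 fluorescence / Replication: singlicate / Evaluation: % inhibition of end-to-start signal ratio versus controls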
core dimer inh = inhibitors of HCV core protein dimerization, primary screen, biochemical, TR-FRET, high-throughput | inhibition, % at 5 µM | TR-FRET GST/Flag-core106 dimerization, 1536-well | AID 1899, 2009 | actives 0.33% (n = 300,000);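 active means inhibition above the mean of all tested compounds plus 3 SD, set per screening campaign, cut at about 45% in these data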
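test system = GST/Flag-tagged HCV core106 proteins | probe or stimulus = Eu donor and XL665 acceptor anti-tag antibodies | times = compound-protein-antibody incubation 4 h at 22.5 °C | signal = TR-FRET, excitation 340 nm, emission 617 and 671 nm | measure = percent inhibition of core106 dimerization signal | controls = wells lacking GST-core106 and wells with excess unlabelled core106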
ZTA counter = counter-screen for EBNA-1 inhibitors: inhibitors of Epstein-Barr virus ZTA. ZTA-DNA binding, fluorescence polarization. P03206. inhibition, % at 11 µM. AID 2234. actives 0.15% (n = 320,000); in the data active means inhibition above about 33%
Target sequence (P03206 whole entry, looked up): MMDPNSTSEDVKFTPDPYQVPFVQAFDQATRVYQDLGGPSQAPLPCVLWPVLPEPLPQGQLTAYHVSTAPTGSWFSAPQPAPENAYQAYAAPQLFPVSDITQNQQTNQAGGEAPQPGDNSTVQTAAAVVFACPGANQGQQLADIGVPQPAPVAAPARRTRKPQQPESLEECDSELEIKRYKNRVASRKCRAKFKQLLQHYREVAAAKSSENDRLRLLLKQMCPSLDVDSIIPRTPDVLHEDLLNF
PP1 confirm = PP1 phosphatase inhibitors, confirmation, biochemical, fluorescence, OMFP substrate, triplicate; shares compounds with PP1 counter; purified PP1alpha; inhibition, % at 6.7 µM; actives 52% (n = 1,900); AID 2358, 2010;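 active means mean PP1 inhibition above a set limit taken from the earlier primary screen, cut at about 15% in these data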
PP5 counter = PP5 phosphatase inhibition by PP1 hits, confirmation, counter-screen for PP1 inhibitor project, biochemical, fluorescence, triplicate; shares compounds with PP1 counter; purified PP5c, OMFP fluorescence; inhibition, % at 6.7 µM; actives 4% (n = 1,900);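 active means mean PP5 inhibition over triplicate wells above about 9.5% taken from the earlier PP1 screen, limit read from the data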
* marks the source's active call; other numbers are inactive results.

`COc1ccc(Cn2c(SCc3cc(C)ccc3C)nc3cc(OC)c(OC)cc3c2=N)cc1` gave EBNA-1 inhibitor -6, PP1 counter 23*, HCV NS3 hel inh -82, core dimer inh -4, ZTA counter 12, PP1 confirm 6 and PP5 counter 3.
COc1ccc(CNCC(O)COc2ccc(C(C)(C)c3ccccc3)cc2)cc1 (stereo not given) was read as EBNA-1 inhibitor -7, PP1 counter 24*, HCV NS3 hel inh -103, core dimer inh -8, ZTA counter 4, PP1 confirm 12 and PP5 counter 3.
`NC(=O)CC(NC(=O)Cc1ccc(Cl)cc1)c1ccc(N2CCC(Cc3ccccc3)CC2)c([N+](=O)[O-])c1` (stereo not given) gave EBNA-1 inhibitor -4, PP1 counter 22*, HCV NS3 hel inh 26, core dimer inh -2, ZTA counter -1, PP1 confirm 3 and PP5 counter 0.
CC1(C)CC(=O)c2c(O)cc(OCC(=O)N3CCN(c4ccccc4)CC3)cc2O1 was read as EBNA-1 inhibitor 9, PP1 counter 20*, HCV NS3 hel inh 11, core dimer inh 4, ZTA counter -1, PP1 confirm -2 and PP5 counter -5.
Screening O=C(O)CCC(=O)N1CCc2cc(S(=O)(=O)N(CCc3ccccc3)Cc3ccccc3)ccc21 returned EBNA-1 inhibitor -11, PP1 counter 20*, HCV NS3 hel inh -6, core dimer inh 20, ZTA counter 7, PP1 confirm 15* and PP5 counter -4.
For CN(C(=O)c1ccco1)c1nc(-c2ccc(Cl)cc2)cs1 the results were EBNA-1 inhibitor 4, PP1 counter -1, HCV NS3 hel inh -3, core dimer inh 14 and ZTA counter 5.
Screening COc1cnc(-c2ccccn2)nc1Sc1cccc(Cl)c1 returned EBNA-1 inhibitor -11, PP1 counter 33*, HCV NS3 hel inh 4, core dimer inh 2, ZTA counter -7, PP1 confirm 50* and PP5 counter -1.
For CCN1C(=O)[C@@H]2[C@@H](c3ccc(-c4ccc(C(C)=O)cc4)cc3)N3CCCC[C@@]3(C(=O)OC)[C@@H]2C1=O the results were EBNA-1 inhibitor 4, PP1 counter -1, core dimer inh 10 and ZTA counter 2.
For CCn1c(SCC(=O)Nc2oc(-c3ccccc3)c(-c3ccccc3)c2C#N)nnc1-c1ccncc1 the results were EBNA-1 inhibitor -9, PP1 counter 2, HCV NS3 hel inh 0, core dimer inh 3 and ZTA counter 6.
CCCCC(=O)NC(c1ccccc1)c1ccc2cccnc2c1O (stereo not given) was read as EBNA-1 inhibitor 1, PP1 counter 21*, HCV NS3 hel inh 26, core dimer inh 12, ZTA counter 8, PP1 confirm 13 and PP5 counter -5.
For O=C(NCc1cccc(CNC(=O)c2ccco2)c1)c1ccco1 the results were EBNA-1 inhibitor -3, PP1 counter 1, HCV NS3 hel inh -12, core dimer inh -1 and ZTA counter -13.
`C#CCOCCOCCOCCNc1nc(N2CCN(C(=O)[C@H]([C@@H](C)CC)n3cc([C@@H](N)CO)nn3)CC2)nc(N2CCN(C(=O)[C@H](Cc3cc4ccccc4[nH]3)n3cc([C@@H](N)Cc4ccc(O)cc4)nn3)CC2)n1` gave EBNA-1 inhibitor -5, PP1 counter 24*, core dimer inh -19, ZTA counter 4, PP1 confirm -6 and PP5 counter 2.
Screening O=c1c2ccccc2sn1-c1ccc(S(=O)(=O)N2CCCCC2)cc1 returned EBNA-1 inhibitor 8, PP1 counter -4, HCV NS3 hel inh 5, core dimer inh 10 and ZTA counter 13.
`CC(C)CN(CC(C)C)S(=O)(=O)N1CCC(C(=O)NCc2ccc3c(c2)OCO3)CC1` gave EBNA-1 inhibitor 3, PP1 counter -2, HCV NS3 hel inh -2, core dimer inh 4 and ZTA counter -5.
`CN(C)CCOc1ccc(/C(=C(/CCCl)c2ccccc2)c2ccccc2)cc1` gave EBNA-1 inhibitor -8, PP1 counter 21*, core dimer inh -17, ZTA counter -19, PP1 confirm -9 and PP5 counter -1.
For O=C(CNC(=O)c1ccco1)OCC(=O)c1ccc([N+](=O)[O-])cc1 the results were EBNA-1 inhibitor -14, PP1 counter -1, HCV NS3 hel inh 3, core dimer inh -12 and ZTA counter 4.
Screening Cc1cc(Cn2ccnc2)c(C)c([N+](=O)[O-])c1Cn1ccnc1 returned EBNA-1 inhibitor -1, PP1 counter 1, HCV NS3 hel inh -5, core dimer inh -10 and ZTA counter -6.
For COc1ccc(OCCCC(=O)Nc2nc(-c3ccccn3)cs2)cc1 the results were EBNA-1 inhibitor 2, PP1 counter 43*, HCV NS3 hel inh 15, core dimer inh 3, ZTA counter 0, PP1 confirm 50* and PP5 counter 3.
For CC(=O)Nc1ccc(S(=O)(=O)NCC2CCC(C(=O)NC3CCCCCC3)CC2)cc1 (stereo not given) the results were EBNA-1 inhibitor 2, PP1 counter -3, HCV NS3 hel inh 9, core dimer inh -7 and ZTA counter 18.
`Fc1ccc(Nc2nc(NCc3ccco3)c3ccccc3n2)cc1` gave EBNA-1 inhibitor -3, PP1 counter 20*, HCV NS3 hel inh -98, core dimer inh -5, ZTA counter -2, PP1 confirm -1 and PP5 counter 0.
For CCn1c(C)nnc1SCC(=O)NC1CCCC1 the results were EBNA-1 inhibitor 2, PP1 counter -5, HCV NS3 hel inh -15, core dimer inh 13 and ZTA counter 7.
`CCN1CCN(c2cc(N3CCN(C(=O)c4ccco4)CC3)c3c4c(onc24)-c2ccccc2C3=O)CC1` gave EBNA-1 inhibitor 5, PP1 counter 8, HCV NS3 hel inh -66, core dimer inh -35 and ZTA counter 12.
`COC(=O)c1ccc2c(c1)C(C)(C)C(/C=C/c1ccccc1O)=[N+]2C` gave EBNA-1 inhibitor 15, PP1 counter 19*, HCV NS3 hel inh -13, core dimer inh 7, ZTA counter 13, PP1 confirm 13 and PP5 counter -4.
`CN(C(=O)COc1cc(=O)n(C)c2ccccc12)c1ccc(Cl)cc1` gave EBNA-1 inhibitor -4, PP1 counter -2, HCV NS3 hel inh 10, core dimer inh -3 and ZTA counter 3.
